Assay [1] is described as follows: inhibitors of TNFa-induced NFkB p65 translocation, primary screen, imaging, HUVEC, MLSMR starter and 10KST1 sets (AID 438;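 active = inhibition above 20% together with a positive visual image hit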;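 also: compound added about 3h40 before a 20 min TNFalpha stimulation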;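 as to inhibition: signal is the nuclear over cytoplasmic p65 intensity ratio per well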). The following applies: HUVEC TNFa-induced p65 nuclear translocation; cell count: measured here: nuclei count (cytotoxicity indicator), at 2.08 µM; inhibition: at 2 µM, stronger effect = higher value, 0% TNFa-plus-vehicle, 100% no-TNFa wells.
A short description of assay [2]: inhibitors of mutant huntingtin aggregation, primary screen, imaging, exon1htt(103Q)mCFP cells, high-content imaging (AID 483;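 active = visual image review flags a hit and inhibition of aggregation exceeds 20%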;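 also: compound exposure lasted 3 days before fixation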;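 as to nuclei count: percent of the per-plate median nuclei count of sample wells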). To be noted: exon1htt(103Q)mCFP cell line, aggregate imaging, at 2 µM; inhibition of aggregation: stronger effect = higher value; nuclei count: measured here: cell count, toxicity.
Assay [3] can be described thus: inhibitors of E-selectin induction by TNFa, primary screen, imaging, HUVEC, immunofluorescence, MLSMR starter and 10KST1 sets (AID 487;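 active = visually confirmed hit in the image check and inhibition above 20%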;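 as to inhibition: signal is fraction of cell area covered by stained E-selectin grains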;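 as to nuclei count: 100% = median nuclei count of all wells on the same plate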). To be noted: HUVEC TNFalpha-induced E-selectin immunofluorescence imaging, at 2 µM; inhibition: stronger effect = higher value; nuclei count: measured here: cell number, toxicity.
Assay [4] addresses Voltage-gated potassium channel subunit beta-2 (Rattus norvegicus) (UniProt P62483). As to the kind of experiment: KvBeta enzyme negative modulators, primary screen, biochemical, NADPH fluorescence (AID 622;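 active = fluorescence slope higher than the sample average by over 3 SD, cut at about -0.22 in these data, passing the limit was not always enough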;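 also: slope of raw intensity against log time taken from 70 to 1610 s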). To be noted: recombinant KvBeta, 4-cyanobenzaldehyde reduction, at 10 µM, stronger effect = higher value.
The target is the same in assay [5]. As to the kind of experiment: KvBeta positive modulators, primary screen, biochemical, NADPH fluorescence (AID 623;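 active = NADPH fluorescence slope more negative than the mean of all samples by about 3 SD, 99.7% confidence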;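 also: fluorescence intensity change per second fitted from 20 to 320 s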). The following applies: Recombinant KvBeta, NADPH fluorescence decrease slope, 10 min; at 10 µM; stronger effect = lower value.
For assay [6], the target named is Muscarinic acetylcholine receptor M4 (Homo sapiens) (UniProt P08173). As to the kind of experiment: compounds altering M4/GIRK thallium flux, either direction, primary screen, M4 allosteric agonist project, cell-based, HEK293 M4/GIRK, BTC-AM (AID 625;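 active = fluorescence slope after compound addition differing from the mean of all tested samples at 99.7% confidence, mostly higher but some lower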;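 also: thallium influx through GIRK channels coupled to M4 in HEK293 cells with BTC-AM dye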). The following applies: at 10 µM, actives lie on both sides. A digest of the protocol: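 assay system = HEK293 cells with M4 receptor and GIRK channels | medium = pH 7.3 thallium assay buffer | doses = 10 µM final, single point | timing = cells overnight at 37 °C, BTC-AM loading 1 h, reads 2 min total | signal = BTC-AM fluorescence, 1 Hz kinetic reads | read-out = post-addition slope, 15–24 s, of baseline-normalized fluorescence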

Assay [7] in a line: inhibitors of Sendai virus-induced IRF3 signaling, primary screen, TLR/RLR signaling modifier project, cell-based, Sendai virus stimulus, luciferase, 10K MLSCN set (AID 602276;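 active = inhibition at or above 50% at 10 µM; inactive = inhibition below 50%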;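 also: firefly luciferase from ISG56 promoter only with Renilla not read in this screen; 0% = Sendai virus plus DMSO and 100% = medium plus DMSO without virus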). The following applies: HEK293 RL24 IRF3 luciferase reporter, at 10 µM, stronger effect = higher value.
Assay [8] can be described thus: inhibitors of poly I:C-induced TLR3 signaling, primary screen, cell-based, poly I:C stimulus, luciferase, 10K MLSCN set (AID 602277). The following applies: HEK293-TLR3 RL24 IRF3 luciferase reporter, at 10 µM, stronger effect = higher value.

Activity calls are given as the source filed them.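 The calls were made as follows, unless noted: active = inhibition of the reporter signal at or above 50%; inactive = inhibition below 50%.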

Muscarinic acetylcholine receptor M4 (Homo sapiens), sequence (P08173 whole entry, looked up): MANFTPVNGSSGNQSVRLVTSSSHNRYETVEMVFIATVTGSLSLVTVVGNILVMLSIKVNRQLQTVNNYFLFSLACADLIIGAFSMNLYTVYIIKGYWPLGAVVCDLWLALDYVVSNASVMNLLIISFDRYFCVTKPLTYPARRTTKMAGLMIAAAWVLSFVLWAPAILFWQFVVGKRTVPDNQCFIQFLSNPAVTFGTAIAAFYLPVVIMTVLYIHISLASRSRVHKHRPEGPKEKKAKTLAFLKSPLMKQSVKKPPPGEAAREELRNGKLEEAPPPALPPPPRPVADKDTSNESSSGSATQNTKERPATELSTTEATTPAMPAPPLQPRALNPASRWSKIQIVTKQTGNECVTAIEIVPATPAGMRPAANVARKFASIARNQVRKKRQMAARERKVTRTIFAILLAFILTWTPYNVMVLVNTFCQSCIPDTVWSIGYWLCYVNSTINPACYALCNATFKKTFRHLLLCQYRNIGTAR
Voltage-gated potassium channel subunit beta-2 (Rattus norvegicus), sequence (P62483 whole entry, looked up): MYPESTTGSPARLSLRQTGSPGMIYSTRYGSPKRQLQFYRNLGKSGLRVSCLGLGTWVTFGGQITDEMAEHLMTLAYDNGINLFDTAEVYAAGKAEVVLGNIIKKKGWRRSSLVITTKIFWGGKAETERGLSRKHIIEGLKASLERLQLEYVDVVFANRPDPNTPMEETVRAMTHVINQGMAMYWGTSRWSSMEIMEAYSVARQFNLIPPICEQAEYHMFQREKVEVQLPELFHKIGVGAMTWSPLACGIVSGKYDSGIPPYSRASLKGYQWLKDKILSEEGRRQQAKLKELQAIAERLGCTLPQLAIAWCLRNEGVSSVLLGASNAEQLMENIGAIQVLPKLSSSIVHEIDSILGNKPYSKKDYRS

The term inhibition denotes the change of the read-out against control, counted positive when it falls. Turning to `Cc1ccc(C(=O)NC2CC3CCCC(C2)N3C(=O)NC2CCCCC2)cc1` (centres undefined), in assay [1], the cell count was 391. Further, the inhibition was -5% (inactive) in assay [1], -32.5% (inactive) in assay [3], -0.377% (inactive) in assay [7] and 9.12% (inactive) in assay [8]. Moreover, the inhibition of aggregation in assay [2] is 0.8% (inactive). The nuclei count was found to be 98.7% in assay [2] and 80.8% in assay [3]. Besides, the fluorescence slope is -0.559 (inactive) in assay [4] and 0.00417 (inactive) in assay [6]. Further, in assay [5], the NADPH fluorescence slope is 5.4e-08 (inactive).

Regarding `Cc1ccc(CNC(=O)CCCn2c(=O)c3ccccc3n(CC(=O)NCc3ccco3)c2=O)cc1`, the cell count in assay [1] turned out to be 451. Also, the inhibition in assay [1] is -11.1% (inactive); in assay [3] it was -76.5% (inactive); in assay [7] it was -6.73% (inactive); in assay [8] it was -15.2% (inactive). Also, the inhibition of aggregation in assay [2] was -4% (inactive). Also, the nuclei count was 114% in assay [2] and 97.1% in assay [3]. Moreover, the fluorescence slope was -0.509 (inactive) in assay [4] and 0.00296 (inactive) in assay [6]. In addition, the NADPH fluorescence slope in assay [5] was -0.000209 (inactive).

Regarding `CCN(CC)c1ccc2c(c1)C(=O)N(C)C2=O`, the cell count in assay [1] was found to be 580. The inhibition in assay [1] is -1.9% (inactive); in assay [3], -49% (inactive); in assay [7], -6.87% (inactive); in assay [8] it was -37.5% (inactive). The inhibition of aggregation in assay [2] was -5.6% (inactive). Further, the nuclei count amounted to 92.2% in assay [2] and 104% in assay [3]. The fluorescence slope in assay [4] was -0.417 (inactive); in assay [6], 0.00562 (inactive). Moreover, the NADPH fluorescence slope in assay [5] is -6.9e-05 (inactive).

Consider `CCOc1ccc(OCc2ccc(C(=O)Nc3cccc(C)n3)o2)cc1`, for which the cell count in assay [1] was 731. In addition, the inhibition is -4.2% (inactive) in assay [1], -43.1% (inactive) in assay [3], -27% (inactive) in assay [7] and -74% (inactive) in assay [8]. Also, the inhibition of aggregation in assay [2] is -3.4% (inactive). Further, the results for the nuclei count in assay [2] and in assay [3] were 114% and 117%, respectively. The fluorescence slope is -0.557 (inactive) in assay [4] and 0.00558 (inactive) in assay [6]. The NADPH fluorescence slope in assay [5] was -6.3e-05 (inactive).

`CCCS(=O)(=O)N1CCN(C(=O)CCC2CCCC2)CC1`: the cell count in assay [1] is 222. In addition, the inhibition in assay [1] was 8.5% (inactive); in assay [3], -18.1% (inactive); in assay [7] it was 10.9% (inactive); in assay [8] it was 17.4% (inactive). In addition, the inhibition of aggregation in assay [2] is 15.8% (inactive). The results for the nuclei count in assay [2] and in assay [3] were 77.9% and 148%, respectively. The fluorescence slope in assay [4] is -0.435 (inactive); in assay [6], 0.00496 (inactive). Further, the NADPH fluorescence slope in assay [5] was -3.3e-05 (inactive).

Consider `Cc1ccc(S(=O)(=O)N2CCC(C(=O)N[C@@H](Cc3ccccc3)C(=O)O)CC2)cc1`, for which, in assay [1], the cell count came to 332. The inhibition in assay [1] is -14.4% (inactive); in assay [3], 41.9% (inactive); in assay [7] it was -10.7% (inactive); in assay [8] it was -5.08% (inactive). Also, the inhibition of aggregation in assay [2] is 11.7% (inactive). The nuclei count was 99.8% in assay [2] and 97.6% in assay [3]. For the same compound, the fluorescence slope in assay [4] was -0.563 (inactive); in assay [6], 0.00616 (inactive). The NADPH fluorescence slope in assay [5] is -4.9e-05 (inactive).

In the case of `CCN1CCN(c2c(Cl)cccc2NC(=O)c2ccco2)CC1`, the cell count in assay [1] is 248. Also, the inhibition is 10.6% (inactive) in assay [1], -12.4% (inactive) in assay [3], 1.94% (inactive) in assay [7] and 29.2% (inactive) in assay [8]. Moreover, the inhibition of aggregation in assay [2] was -8.4% (inactive). Further, the nuclei count in assay [2] is 77.9%; in assay [3], 84.2%. Besides, the values for the fluorescence slope in assay [4] and in assay [6] were -0.531 (inactive) and 0.00466 (inactive), respectively. In assay [5], the NADPH fluorescence slope is -2.5e-05 (inactive).

Consider `CCC(=O)n1nc(-c2ccco2)nc1N`, for which the cell count in assay [1] came to 594. Further, the inhibition in assay [1] was -0.5% (inactive); in assay [3], -153% (inactive); in assay [7] it was 14.3% (inactive); in assay [8], 15.1% (inactive). In assay [2], the inhibition of aggregation is -13.1% (inactive). The values for the nuclei count in assay [2] and in assay [3] were 104% and 114%, respectively. Moreover, the fluorescence slope is -0.486 (inactive) in assay [4] and 0.00538 (inactive) in assay [6]. The NADPH fluorescence slope in assay [5] is -4.1e-05 (inactive).

As to `COc1cccc(OC)c1C(=O)N1CCOCC1`, in assay [1], the cell count worked out at 505. The inhibition was -7.7% (inactive) in assay [1], -105% (inactive) in assay [3], 17.5% (inactive) in assay [7] and 25.3% (inactive) in assay [8]. In addition, the inhibition of aggregation in assay [2] was 7.2% (inactive). Moreover, the results for the nuclei count in assay [2] and in assay [3] were 103% and 126%, respectively. For the same compound, the fluorescence slope was -0.536 (inactive) in assay [4] and 0.00602 (inactive) in assay [6]. Moreover, the NADPH fluorescence slope in assay [5] was -3.1e-05 (inactive).

With `CCn1c(=O)cc(OCC(=O)NCCCN2CC(C)CC(C)C2)c2ccccc21` (centres undefined), the cell count in assay [1] amounted to 395. For the same compound, the inhibition in assay [1] is -5.5% (inactive); in assay [3], -25% (inactive); in assay [7] it was 69.4% (active); in assay [8] it was 55.8% (active). Moreover, in assay [2], the inhibition of aggregation is -18.3% (inactive). Also, the nuclei count in assay [2] was 111%; in assay [3], 123%. For the same compound, the values for the fluorescence slope in assay [4] and in assay [6] were -0.511 (inactive) and 0.00485 (inactive), respectively. Further, the NADPH fluorescence slope in assay [5] is -0.000129 (inactive).

Consider `Cc1ccc(-c2cc(C(=O)N3CCCC3)no2)cc1`, for which the cell count in assay [1] came to 471. Besides, the inhibition is 7.3% (inactive) in assay [1], -1.1% (inactive) in assay [3], -46.7% (inactive) in assay [7] and -130% (inactive) in assay [8]. The inhibition of aggregation in assay [2] is -20.5% (inactive). Besides, the nuclei count is 19.5% in assay [2] and 106% in assay [3]. Moreover, the fluorescence slope was -0.585 (inactive) in assay [4] and 0.00612 (inactive) in assay [6]. Further, the NADPH fluorescence slope in assay [5] was 1.3e-05 (inactive).

Take `O=C1CC(c2ccco2)=Nc2ccccc2N1`: in assay [1], the cell count stood at 195. Also, the inhibition in assay [1] is -13.4% (inactive); in assay [3] it was 9.4% (inactive); in assay [7] it was -1.5% (inactive); in assay [8] it was -5.46% (inactive). Further, in assay [2], the inhibition of aggregation was 7.9% (inactive). The nuclei count in assay [2] is 78.3%; in assay [3], 84.6%. Besides, the fluorescence slope in assay [4] is -0.573 (inactive); in assay [6], 0.00527 (inactive). Also, in assay [5], the NADPH fluorescence slope is 1.4e-05 (inactive).

For `CCOC(=O)c1nn(-c2sc(C(=O)OC)c(C)c2C(=O)OC)cc1O`, the cell count in assay [1] worked out at 449. Moreover, the inhibition in assay [1] was -6.2% (inactive); in assay [3] it was 0.1% (inactive); in assay [7], 20.5% (inactive); in assay [8], 24.1% (inactive). Moreover, the inhibition of aggregation in assay [2] is 1% (inactive). The nuclei count is 94.5% in assay [2] and 108% in assay [3]. Moreover, the fluorescence slope was -0.518 (inactive) in assay [4] and 0.00503 (inactive) in assay [6]. In assay [5], the NADPH fluorescence slope is -3.7e-05 (inactive).

For `COCCn1c(=O)[nH]c2cc(C(=O)NCc3cccnc3)ccc2c1=O`, the cell count in assay [1] came to 744. Moreover, the inhibition in assay [1] is 3.8% (inactive); in assay [3] it was 56.4% (active); in assay [7], 10.8% (inactive); in assay [8] it was 13.4% (inactive). Further, the inhibition of aggregation in assay [2] was 7.4% (inactive). Also, the nuclei count in assay [2] turned out to be 93.8%; in assay [3], 102%. Moreover, the fluorescence slope in assay [4] is -0.302 (inactive); in assay [6], 0.00755 (inactive). The NADPH fluorescence slope in assay [5] is -4.8e-05 (inactive).

The values above are taken from PubChem BioAssay.
